Test results from ChEMBL document CHEMBL1122426, “Radioiodine-labeled N,N-dimethyl-N'-(2-hydroxy-3-alkyl-5-iodobenzyl)-1,3-propanediamines for brain perfusion imaging” (J Med Chem, 1983).
Each block holds one molecule with its values, some of them ahead of it.

Columns and labels:
Rattus norvegicus [1] = test: Biodistribution of I-125 labeled compound in rat liver, 1 hr after intravenous injection. value expressed in average % dose per organ; value may range from 7.32 to 10.1; assay type: ADME, organism-based; conditions: in vivo
Rattus norvegicus [2] = test: Biodistribution of I-125 labeled compound in rat brain to blood ratio, 1 hr after intravenous injection. value expressed in % dose per gram ratio; assay type: ADME, organism-based
Outline: (§1)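 Rats given I-125 diamine iv; tissue activity at 2 min or 1 h compared with diluted injected-dose aliquots. % dose per gram approximated as % dose per organ divided by mean organ weight (brain 1.65 g; blood 18 g). Ratio taken from the per-gram values.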

Rattus norvegicus [3] = test: Biodistribution of I-125 labeled compound in rat blood, 2 min after intravenous injection. value expressed in average % dose per organ; value may range from 2.74 to 5.33; assay type: ADME, organism-based; conditions: in vivo
Rattus norvegicus [4] = test: Biodistribution of I-125 labeled compound in rat heart, 1 hr after intravenous injection. value expressed in average % dose per organ; value may range from 1.12 to 1.86; assay type: ADME, organism-based; conditions: in vivo
Rattus norvegicus [5] = test: Biodistribution of I-125 labeled compound in rat muscle, 2 min after intravenous injection. value expressed in average % dose per organ; value may range from 4.59 to 12.0; assay type: ADME, organism-based, Muscle tissue; conditions: in vivo
Rattus norvegicus [6] = test: Biodistribution of I-125 labeled compound in rat thyroid, 2 min after intravenous injection. value expressed in average % dose per organ; value may range from 0.15 to 0.25; assay type: ADME, organism-based, Thyroid gland; conditions: in vivo
Rattus norvegicus [7] = test: Biodistribution of I-125 labeled compound in rat brain to blood ratio, 2 min after intravenous injection. value expressed in % dose per gram ratio; assay type: ADME, organism-based; outline: as §1
Rattus norvegicus [8] = test: Biodistribution of I-125 labeled compound in rat brain, 2 min after intravenous injection. value expressed in average % dose per organ; value may range from 1.45 to 1.89; assay type: ADME, organism-based; conditions: in vivo
Rattus norvegicus [9] = test: Biodistribution of I-125 labeled compound in rat thyroid, 1 hr after intravenous injection. value expressed in average % dose per organ; value may range from 0.16 to 0.26; assay type: ADME, organism-based, Thyroid gland; conditions: in vivo
Rattus norvegicus [10] = test: Biodistribution of I-125 labeled compound in rat liver, 2 min after intravenous injection. value expressed in average % dose per organ; value may range from 6.36 to 14.2; assay type: ADME, organism-based; conditions: in vivo
Rattus norvegicus [11] = test: Biodistribution of I-125 labeled compound in rat blood, 1 hr after intravenous injection. value expressed in average % dose per organ; value may range from 0.99 to 1.37; assay type: ADME, organism-based; conditions: in vivo
Rattus norvegicus [12] = test: Biodistribution of I-125 labeled compound in rat muscle, 1 hr after intravenous injection. value expressed in average % dose per organ; value may range from 11.3 to 17.1; assay type: ADME, organism-based, Muscle tissue; conditions: in vivo
Rattus norvegicus [13] = test: Biodistribution of I-125 labeled compound in rat heart, 2 min after intravenous injection. value expressed in average % dose per organ; value may range from 2.20 to 3.07; assay type: ADME, organism-based; conditions: in vivo
[14] = The protein binding ability of compound was expressed in Percent free; assay type: ADME; conditions: read-out: % free
Outline: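 Binding to pooled human serum was measured by equilibrium dialysis. 0.4 mL serum and 0.4 mL 0.15 M phosphate buffer, pH 7.4, were separated by a membrane, and 0.025 μCi radiolabeled diamine was added on the buffer side. Cells were rotated at 37 °C for 18 h, and aliquots from both sides were weighed and counted. % free = buffer/serum radioactivity concentration ratio × 100. The membrane was also counted.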

Rattus norvegicus [15] = test: Biodistribution of I-125 labeled compound in rat lungs, 1 hr after intravenous injection. value expressed in average % dose per organ; value may range from 11.5 to 26.1; assay type: ADME, organism-based, Lung; conditions: in vivo
Rattus norvegicus [16] = species on record: Rattus norvegicus; test: Distribution coefficient at pH 7.4 in rat; assay type: ADME, organism-based
Outline: (§2)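 Octanol/buffer partition: I-125 labeled diamine mixed with 3 g each of 1-octanol and 0.1 M phosphate buffer at pH 7.0 or 7.4, vortexed 3× 1 min, centrifuged 5 min. Two 0.5 g samples of each layer counted. Value is cpm/g octanol over cpm/g buffer, usually repeated three times.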

Rattus norvegicus [17] = species on record: Rattus norvegicus; test: Distribution coefficient at pH 7.0 in rat; assay type: ADME, organism-based; outline: as §2
Rattus norvegicus [18] = test: Biodistribution of I-125 labeled compound in rat brain, 1 hr after intravenous injection. value expressed in average % dose per organ; value may range from 1.51 to 2.17; assay type: ADME, organism-based; conditions: in vivo
Rattus norvegicus [19] = test: Biodistribution of I-125 labeled compound in rat lungs, 2 min after intravenous injection. value expressed in average % dose per organ; value may range from 24.6 to 42.2; assay type: ADME, organism-based, Lung; conditions: in vivo
Rattus norvegicus [20] = test: Biodistribution of I-125 labeled compound in rat blood, 1 hr after intravenous injection. value expressed in average % dose per organ; value may range from 1.64 to 1.91; assay type: ADME, organism-based; conditions: in vivo
Rattus norvegicus [21] = test: Biodistribution of I-125 labeled compound in rat brain, 2 min after intravenous injection. value expressed in average% dose per organ; value may range from 0.85 to 1.01; assay type: ADME, organism-based; conditions: in vivo
Rattus norvegicus [22] = test: Biodistribution of I-125 labeled compound in rat muscle, 2 min after intravenous injection. value expressed in average % dose per organ; value may range from 5.95 to 6.51; assay type: ADME, organism-based, Muscle tissue; conditions: in vivo
Rattus norvegicus [23] = test: Biodistribution of I-125 labeled compound in rat blood, 2 min after intravenous injection. value expressed in average % dose per organ; value may range from 3.95 to 6.09; assay type: ADME, organism-based; conditions: in vivo
Rattus norvegicus [24] = test: Biodistribution of I-125 labeled compound in rat […] ratio, 1 hr after intravenous injection. value expressed in % dose per gram ratio; assay type: ADME, organism-based; conditions: in vivo
Rattus norvegicus [25] = test: Biodistribution of I-125 labeled compound in rat heart, 2 min after intravenous injection. value expressed in average % dose per organ; value may range from 2.13 to 2.96; assay type: ADME, organism-based; conditions: in vivo
Rattus norvegicus [26] = test: Biodistribution of I-125 labeled compound in rat heart, 1 hr after intravenous injection. value expressed in average % dose per organ; value may range from 2.29 to 2.35; assay type: ADME, organism-based; conditions: in vivo
Rattus norvegicus [27] = test: Biodistribution of I-125 labeled compound in rat lungs, 1 hr after intravenous injection. value expressed in average % dose per organ; value may range from 15.1 to 17.1; assay type: ADME, organism-based, Lung; conditions: in vivo
Rattus norvegicus [28] = test: Biodistribution of I-125 labeled compound in rat muscle, 1 hr after intravenous injection. value expressed in average % dose per organ; value may range from 11.0 to 15. 8; assay type: ADME, organism-based, Muscle tissue; conditions: in vivo
Rattus norvegicus [29] = test: Biodistribution of I-125 labeled compound in rat brain, 1 hr after intravenous injection. value expressed in average % dose per organ; value may range from 0.95 to 1.00; assay type: ADME, organism-based; conditions: in vivo
Rattus norvegicus [30] = test: Biodistribution of I-125 labeled compound in rat liver, 1 hr after intravenous injection. value expressed in average % dose per organ; value may range from 11.0 to 13.4; assay type: ADME, organism-based; conditions: in vivo
Rattus norvegicus [31] = test: Biodistribution of I-125 labeled compound in rat lungs, 2 min after intravenous injection. value expressed in average % dose per organ; value may range from 31.6 to 34.0; assay type: ADME, organism-based, Lung; conditions: in vivo
Rattus norvegicus [32] = test: Biodistribution of I-125 labeled compound in rat liver, 2 min after intravenous injection. value expressed in average % dose per organ; value may range from 12.3 to 15.0; assay type: ADME, organism-based; conditions: in vivo
Rattus norvegicus [33] = test: Biodistribution of I-125 labeled compound in rat thyroid, 1 hr after intravenous injection. value expressed in average% dose per organ; value may range from 0.19 to 0.25; assay type: ADME, organism-based, Thyroid gland; conditions: in vivo
Rattus norvegicus [34] = test: Biodistribution of I-125 labeled compound in rat thyroid, 2 min after intravenous injection. value expressed in average % dose per organ; value may range from 0.13 to 0.19; assay type: ADME, organism-based, Thyroid gland; conditions: in vivo

- Average dose per organ (Rattus norvegicus [1]): 8.01%
- Ratio (Rattus norvegicus [2]): 16.7%
- Average dose per organ (Rattus norvegicus [3]): 4.09%
- Average dose per organ (Rattus norvegicus [4]): 1.49%
- Average dose per organ (Rattus norvegicus [5]): 7.44%
- Average dose per organ (Rattus norvegicus [6]): 0.17%
- Ratio (Rattus norvegicus [7]): 4.49%
- Average dose per organ (Rattus norvegicus [8]): 1.71%
- Average dose per organ (Rattus norvegicus [9]): 0.21%
- Average dose per organ (Rattus norvegicus [10]): 9.54%
- Average dose per organ (Rattus norvegicus [11]): 1.15%
- Average dose per organ (Rattus norvegicus [12]): 14.6%
- Average dose per organ (Rattus norvegicus [13]): 2.67%
- fraction unbound [14]: 0.159
- Average dose per organ (Rattus norvegicus [15]): 16.1%
- Distribution coefficient (Rattus norvegicus [16]): 176
- Distribution coefficient (Rattus norvegicus [17]): 44.8
- Average dose per organ (Rattus norvegicus [18]): 1.79%
- Average dose per organ (Rattus norvegicus [19]): 33%
SMILES: CCCc1cc(I)cc(CNCCCN(C)C)c1O

- Average dose per organ (Rattus norvegicus [20]): 1.74%
- Average dose per organ (Rattus norvegicus [21]): 0.94%
- Average dose per organ (Rattus norvegicus [22]): 6.17%
- Average dose per organ (Rattus norvegicus [23]): 5.3%
- Ratio (Rattus norvegicus [24]): 5.99%
- Average dose per organ (Rattus norvegicus [25]): 2.51%
- Average dose per organ (Rattus norvegicus [26]): 2.33%
- Ratio (Rattus norvegicus [7]): 1.91%
- Average dose per organ (Rattus norvegicus [27]): 16.3%
- Average dose per organ (Rattus norvegicus [28]): 13.4%
- Average dose per organ (Rattus norvegicus [29]): 0.97%
- Average dose per organ (Rattus norvegicus [30]): 12.4%
- Average dose per organ (Rattus norvegicus [31]): 33%
- Average dose per organ (Rattus norvegicus [32]): 13.8%
- Average dose per organ (Rattus norvegicus [33]): 0.22%
- fraction unbound [14]: 0.0517
- Average dose per organ (Rattus norvegicus [34]): 0.16%
- Distribution coefficient (Rattus norvegicus [16]): 468
- Distribution coefficient (Rattus norvegicus [17]): 260
SMILES: CN(C)CCCNCc1cc(I)cc(C2CCCCC2)c1O
